Results: ChEMBL document CHEMBL5303300, “EUbOPEN Chemogenomics Library - Multiplex” (2023)
“And” between values parts separate entries of the source, which are not always exact repeats. Equal values may be shown once.

Key:
Assay type in all cases: toxicity, cell-based
HEK-293T = assay: Multiplex assay against HEK293T; settings: human, number of replicates 2
In short: (§1)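 Phenotypes for tubulin, mitochondrial mass and membrane permeability are expressed as per cents of healthy-nucleus cells. Cells were stained live at seeding with Hoechst33342, BioTracker Green Microtubule Cytoskeleton Dye, MitoTracker Red and Annexin V Alexa Fluor 680, then imaged after compound addition on a CQ1 microscope at 37°C and 5% CO2. Machine-learning gating in CellPathfinder separated Hoechst high-intensity objects from normal cells, divided normal cells by nuclear state (healthy, pyknosed, fragmented) and divided pyknosed cells into mitotic or apoptotic.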

U2OS = assay: Multiplex assay against U2OS; settings: human, number of replicates 2; in short: as §1
Fibroblast = assay: Multiplex assay against human fibroblast; settings: number of replicates 2; in short: as §1
[1] = 12 h, 1 µM, compound concentration 1 uM
[2] = 12 h, 10 µM, compound concentration 10 uM
[3] = 24 h, 1 µM, compound concentration 1 uM
[4] = 24 h, 10 µM, compound concentration 10 uM
[5] = 48 h, 1 µM, compound concentration 1 uM
[6] = 48 h, 10 µM, compound concentration 10 uM

## O=C(Nc1ccc(Cl)c(-c2ccccn2)c1)c1cccc(COc2ccc(Br)cc2CNCCO)c1.O=CO
HEK-293T; [1]
  Population Apoptotic (%): 56% and 52%
  Population Fragmented Nuclei (%): 4% and 3%
  Population Healthy Nuclei (%): 76% and 80%
  Population Hoechst High Intensity Objects (%): 8% and 10%
  Population Membrane Permeable-Phenotype (%): 6% and 5%
  Population Mitochondria Different-Phenotype (%): 37% and 35%
  Population Mitotic Cells (%): 43% and 47%
  Population Normal (%): 91% and 89%
  Population Pyknosed Nuclei (%): 18% and 15%
  Population Tubulin-Different-Phenotype (%): 92% and 94%
  Total Cell Count: 417 and 613
HEK-293T; [2]
  Population Apoptotic (%): 85% and 73%
  Population Fragmented Nuclei (%): 0% and 7%
  Population Healthy Nuclei (%): 79% and 71%
  Population Hoechst High Intensity Objects (%): 11% and 13%
  Population Membrane Permeable-Phenotype (%): 1%
  Population Mitochondria Different-Phenotype (%): 91% and 83%
  Population Mitotic Cells (%): 14% and 26%
  Population Normal (%): 88% and 86%
  Population Pyknosed Nuclei (%): 19% and 21%
  Population Tubulin-Different-Phenotype (%): 81% and 95%
  Total Cell Count: 238 and 269
HEK-293T; [3]
  Population Apoptotic (%): 48% and 54%
  Population Fragmented Nuclei (%): 4% and 6%
  Population Healthy Nuclei (%): 85% and 82%
  Population Hoechst High Intensity Objects (%): 6% and 10%
  Population Membrane Permeable-Phenotype (%): 6%
  Population Mitochondria Different-Phenotype (%): 29% and 19%
  Population Mitotic Cells (%): 51% and 45%
  Population Normal (%): 93% and 89%
  Population Pyknosed Nuclei (%): 9% and 11%
  Population Tubulin-Different-Phenotype (%): 88% and 86%
  Total Cell Count: 566 and 806
HEK-293T; [4]
  Population Apoptotic (%): 82% and 80%
  Population Fragmented Nuclei (%): 4%
  Population Healthy Nuclei (%): 75% and 72%
  Population Hoechst High Intensity Objects (%): 16% and 15%
  Population Membrane Permeable-Phenotype (%): 1% and 2%
  Population Mitochondria Different-Phenotype (%): 95% and 89%
  Population Mitotic Cells (%): 17% and 19%
  Population Normal (%): 83% and 84%
  Population Pyknosed Nuclei (%): 19% and 23%
  Population Tubulin-Different-Phenotype (%): 74% and 91%
  Total Cell Count: 248 and 263
HEK-293T; [5]
  Population Apoptotic (%): 48% and 34%
  Population Fragmented Nuclei (%): 7% and 9%
  Population Healthy Nuclei (%): 87% and 85%
  Population Hoechst High Intensity Objects (%): 8% and 10%
  Population Membrane Permeable-Phenotype (%): 9% and 8%
  Population Mitochondria Different-Phenotype (%): 8% and 5%
  Population Mitotic Cells (%): 51% and 65%
  Population Normal (%): 91% and 89%
  Population Pyknosed Nuclei (%): 4%
  Population Tubulin-Different-Phenotype (%): 61% and 66%
  Total Cell Count: 894 and 1474
HEK-293T; [6]
  Population Apoptotic (%): 79% and 78%
  Population Fragmented Nuclei (%): 3% and 1%
  Population Healthy Nuclei (%): 71% and 68%
  Population Hoechst High Intensity Objects (%): 19% and 12%
  Population Membrane Permeable-Phenotype (%): 4% and 1%
  Population Mitochondria Different-Phenotype (%): 82% and 86%
  Population Mitotic Cells (%): 20% and 21%
  Population Normal (%): 80% and 87%
  Population Pyknosed Nuclei (%): 24% and 29%
  Population Tubulin-Different-Phenotype (%): 84% and 89%
  Total Cell Count: 339 and 305
U2OS; [1]
  Population Apoptotic (%): 71% and 88%
  Population Fragmented Nuclei (%): 11% and 3%
  Population Healthy Nuclei (%): 62% and 75%
  Population Hoechst High Intensity Objects (%): 0%
  Population Membrane Permeable-Phenotype (%): 47% and 48%
  Population Mitochondria Different-Phenotype (%): 23% and 66%
  Population Mitotic Cells (%): 28% and 11%
  Population Normal (%): 100%
  Population Pyknosed Nuclei (%): 25% and 20%
  Population Tubulin-Different-Phenotype (%): 82% and 87%
U2OS; [2]
  Population Apoptotic (%): 75% and 64%
  Population Healthy Nuclei (%): 44% and 72%
  Population Hoechst High Intensity Objects (%): 0%
  Population Membrane Permeable-Phenotype (%): 62% and 32%
  Population Mitochondria Different-Phenotype (%): 62% and 57%
  Population Mitotic Cells (%): 25% and 36%
  Population Normal (%): 100%
  Population Pyknosed Nuclei (%): 11% and 16%
  Population Tubulin-Different-Phenotype (%): 100% and 93%
U2OS; [3]
  Population Apoptotic (%): 69% and 82%
  Population Healthy Nuclei (%): 48% and 76%
  Population Hoechst High Intensity Objects (%): 0%
  Population Membrane Permeable-Phenotype (%): 31% and 45%
  Population Mitochondria Different-Phenotype (%): 57% and 69%
  Population Mitotic Cells (%): 30% and 17%
  Population Normal (%): 100% and 99%
  Population Pyknosed Nuclei (%): 33% and 20%
  Population Tubulin-Different-Phenotype (%): 100% and 84%
U2OS; [4]
  Population Apoptotic (%): 100% and 71%
  Population Healthy Nuclei (%): 51% and 63%
  Population Hoechst High Intensity Objects (%): 0%
  Population Membrane Permeable-Phenotype (%): 82% and 75%
  Population Mitochondria Different-Phenotype (%): 82% and 72%
  Population Normal (%): 100%
  Population Pyknosed Nuclei (%): 15% and 28%
  Population Tubulin-Different-Phenotype (%): 100% and 98%
U2OS; [5]
  Population Apoptotic (%): 69% and 89%
  Population Healthy Nuclei (%): 52% and 66%
  Population Hoechst High Intensity Objects (%): 2% and 0%
  Population Membrane Permeable-Phenotype (%): 40% and 46%
  Population Mitochondria Different-Phenotype (%): 52% and 59%
  Population Mitotic Cells (%): 30% and 10%
  Population Normal (%): 97% and 100%
  Population Pyknosed Nuclei (%): 27% and 30%
  Population Tubulin-Different-Phenotype (%): 92% and 65%
U2OS; [6]
  Population Apoptotic (%): 94% and 90%
  Population Healthy Nuclei (%): 15% and 28%
  Population Hoechst High Intensity Objects (%): 2% and 1%
  Population Membrane Permeable-Phenotype (%): 100% and 80%
  Population Mitochondria Different-Phenotype (%): 66% and 72%
  Population Mitotic Cells (%): 5% and 9%
  Population Normal (%): 97% and 98%
  Population Pyknosed Nuclei (%): 44% and 62%
  Population Tubulin-Different-Phenotype (%): 100% and 97%
Fibroblast; [1]
  Population Apoptotic (%): 41% and 58%
  Population Fragmented Nuclei (%): 4% and 14%
  Population Healthy Nuclei (%): 72% and 56%
  Population Hoechst High Intensity Objects (%): 0% and 1%
  Population Membrane Permeable-Phenotype (%): 10% and 13%
  Population Mitochondria Different-Phenotype (%): 1% and 6%
  Population Mitotic Cells (%): 58% and 41%
  Population Normal (%): 100% and 98%
  Population Pyknosed Nuclei (%): 23% and 28%
  Population Tubulin-Different-Phenotype (%): 71% and 68%
  Total Cell Count: 208 and 161
Fibroblast; [2]
  Population Apoptotic (%): 46% and 42%
  Population Fragmented Nuclei (%): 15% and 17%
  Population Healthy Nuclei (%): 58%
  Population Hoechst High Intensity Objects (%): 0%
  Population Membrane Permeable-Phenotype (%): 21% and 16%
  Population Mitochondria Different-Phenotype (%): 6% and 14%
  Population Mitotic Cells (%): 53% and 57%
  Population Normal (%): 100% and 99%
  Population Pyknosed Nuclei (%): 25% and 24%
  Population Tubulin-Different-Phenotype (%): 83% and 85%
  Total Cell Count: 318 and 361
Fibroblast; [3]
  Population Apoptotic (%): 55% and 63%
  Population Fragmented Nuclei (%): 9% and 11%
  Population Healthy Nuclei (%): 69% and 58%
  Population Hoechst High Intensity Objects (%): 0%
  Population Membrane Permeable-Phenotype (%): 6% and 5%
  Population Mitochondria Different-Phenotype (%): 5% and 8%
  Population Mitotic Cells (%): 44% and 36%
  Population Normal (%): 99% and 100%
  Population Pyknosed Nuclei (%): 21% and 30%
  Population Tubulin-Different-Phenotype (%): 59% and 61%
  Total Cell Count: 224 and 146
Fibroblast; [4]
  Population Apoptotic (%): 76% and 81%
  Population Fragmented Nuclei (%): 10% and 6%
  Population Healthy Nuclei (%): 40% and 46%
  Population Hoechst High Intensity Objects (%): 0% and 1%
  Population Mitochondria Different-Phenotype (%): 40% and 50%
  Population Mitotic Cells (%): 23% and 18%
  Population Normal (%): 99% and 98%
  Population Pyknosed Nuclei (%): 49% and 47%
  Population Tubulin-Different-Phenotype (%): 82%
  Total Cell Count: 238 and 280
Fibroblast; [5]
  Population Apoptotic (%): 61% and 78%
  Population Fragmented Nuclei (%): 9% and 12%
  Population Healthy Nuclei (%): 72% and 64%
  Population Hoechst High Intensity Objects (%): 1%
  Population Membrane Permeable-Phenotype (%): 4% and 5%
  Population Mitochondria Different-Phenotype (%): 3% and 8%
  Population Mitotic Cells (%): 38% and 21%
  Population Normal (%): 98%
  Population Pyknosed Nuclei (%): 18% and 22%
  Population Tubulin-Different-Phenotype (%): 54% and 42%
  Total Cell Count: 215 and 165
Fibroblast; [6]
  Population Apoptotic (%): 95%
  Population Fragmented Nuclei (%): 9% and 8%
  Population Healthy Nuclei (%): 12% and 13%
  Population Hoechst High Intensity Objects (%): 0%
  Population Membrane Permeable-Phenotype (%): 38% and 27%
  Population Mitochondria Different-Phenotype (%): 23% and 41%
  Population Mitotic Cells (%): 4%
  Population Normal (%): 99%
  Population Pyknosed Nuclei (%): 78% and 77%
  Population Tubulin-Different-Phenotype (%): 66% and 75%
  Total Cell Count: 174 and 211
